According to ChEMBL document CHEMBL1133857, “Beta 3 agonists. Part 1: evolution from inception to BMS-194449” (Bioorg Med Chem Lett, 2001):
pKi: −log10 of the molar value.

Tests used:
[1] = molecular target: T1, Beta-3 adrenergic receptor (Homo sapiens, UniProt P13945); assay: Human beta-3 adrenergic receptor agonist activity by measurement of cAMP accumulation levels in CHO membranes expressing human beta-3 receptor.; assay type: functional, cell membranes
In short: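 β3 intrinsic activity (% activation) measured in membranes from CHO cells transfected with human β3 adrenergic receptor.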
Target sequence in this assay (P13945 whole entry, looked up): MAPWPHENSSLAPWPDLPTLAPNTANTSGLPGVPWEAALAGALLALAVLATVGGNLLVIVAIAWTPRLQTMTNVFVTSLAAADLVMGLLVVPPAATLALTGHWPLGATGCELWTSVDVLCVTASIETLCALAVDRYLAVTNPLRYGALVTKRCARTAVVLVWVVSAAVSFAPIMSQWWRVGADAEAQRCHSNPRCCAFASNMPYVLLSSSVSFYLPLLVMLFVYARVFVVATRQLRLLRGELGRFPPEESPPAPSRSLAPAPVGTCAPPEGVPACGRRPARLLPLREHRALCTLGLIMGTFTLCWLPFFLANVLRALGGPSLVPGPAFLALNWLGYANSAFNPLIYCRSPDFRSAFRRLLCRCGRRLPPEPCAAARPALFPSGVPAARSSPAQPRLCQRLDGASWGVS

[2] = molecular target: Beta-2 adrenergic receptor and beta-3 adrenergic receptor (Homo sapiens) (UniProt P07550+P13945); assay: Selectivity as the ratio of Ki of beta-2 adrenergic receptor to the Ki of beta-3 adrenergic receptor.; assay type: protein assay
In short: (§1)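 Ki at human β1, β2 and β3 adrenergic receptors measured by binding to membranes prepared from CHO cells transfected with each human receptor. Selectivity is expressed as the ratio of β1 or β2 Ki to β3 Ki.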

[3] = molecular target: Adrenergic receptor beta; ADRB1 & ADRB3 (Homo sapiens) (UniProt P08588+P13945); assay: Selectivity measured as the ratio of Ki of Beta-1 Adrenergic receptor to the Ki of Beta-3 Adrenergic receptor; assay type: protein assay; in short: as §1
Adrenergic receptor beta; ADRB1 & ADRB3 (Homo sapiens), sequence (P08588 whole entry, looked up): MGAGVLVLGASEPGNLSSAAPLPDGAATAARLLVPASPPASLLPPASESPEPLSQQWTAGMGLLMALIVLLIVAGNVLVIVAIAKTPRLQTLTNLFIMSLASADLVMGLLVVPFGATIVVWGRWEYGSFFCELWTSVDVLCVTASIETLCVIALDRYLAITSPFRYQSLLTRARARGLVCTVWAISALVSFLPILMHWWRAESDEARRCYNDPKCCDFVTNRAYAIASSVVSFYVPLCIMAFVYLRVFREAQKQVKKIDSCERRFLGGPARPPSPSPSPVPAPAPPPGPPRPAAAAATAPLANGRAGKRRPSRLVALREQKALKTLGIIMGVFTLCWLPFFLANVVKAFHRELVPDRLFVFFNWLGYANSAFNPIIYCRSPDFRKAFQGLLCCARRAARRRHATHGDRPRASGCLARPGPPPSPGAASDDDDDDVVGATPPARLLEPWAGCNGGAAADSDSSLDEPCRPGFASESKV
Adrenergic receptor beta; ADRB1 & ADRB3 (Homo sapiens), sequence (P13945 whole entry, looked up): as the sequence (P13945 whole entry, looked up) above

[4] = molecular target: T1, Beta-3 adrenergic receptor; assay: Binding affinity against CHO cells transfected with human beta-3 adrenergic receptor in the presence of [125I]iodocyanopindolol; assay type: cell-based; in short: as §1
Target sequence in this assay (P13945 whole entry): as the sequence (P13945 whole entry, looked up) above

Cavia porcellus = organism: Cavia porcellus; assay: (§2) Intrinsic activity as the acceleration in contraction of spontaneously beating guinea pig atria relative to that induced by isoproterenol; assay type: functional
[5] = Response of African green monkeys to iv injection measured as beta-2 margin before decrease of serum K; assay type: functional, Cercopithecidae
In short: (§3)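 Agonist given iv to ketamine-anesthetized African green monkeys. A β1 event is the onset of tachycardia, and a β2 event is a decrease in serum K+. Margin = dose producing statistically significant onset of the β1 or β2 event ÷ ED50 for lipolysis.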

[6] = Response of African green monkeys to iv injection measured as beta-1 margin before onset of tachycardia; assay type: functional, Cercopithecidae; in short: as §3
[7] = Response of African green monkeys to lipolysis upon iv injection of compound; assay type: functional; details: Cercopithecidae
In short: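 Agonist given iv to ketamine-anesthetized African green monkeys. Lipolysis is read as the rise in non-esterified fatty acids, and the ED50 is given in mg/kg. β3 mediation is checked by co-administration with propranolol 0.1 mg/kg.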

[8] = molecular target: Beta-1 adrenergic receptor (Cavia porcellus) (UniProt B0FL73); assay: as §2; assay type: functional
Beta-1 adrenergic receptor (Cavia porcellus), sequence (B0FL73 1-467): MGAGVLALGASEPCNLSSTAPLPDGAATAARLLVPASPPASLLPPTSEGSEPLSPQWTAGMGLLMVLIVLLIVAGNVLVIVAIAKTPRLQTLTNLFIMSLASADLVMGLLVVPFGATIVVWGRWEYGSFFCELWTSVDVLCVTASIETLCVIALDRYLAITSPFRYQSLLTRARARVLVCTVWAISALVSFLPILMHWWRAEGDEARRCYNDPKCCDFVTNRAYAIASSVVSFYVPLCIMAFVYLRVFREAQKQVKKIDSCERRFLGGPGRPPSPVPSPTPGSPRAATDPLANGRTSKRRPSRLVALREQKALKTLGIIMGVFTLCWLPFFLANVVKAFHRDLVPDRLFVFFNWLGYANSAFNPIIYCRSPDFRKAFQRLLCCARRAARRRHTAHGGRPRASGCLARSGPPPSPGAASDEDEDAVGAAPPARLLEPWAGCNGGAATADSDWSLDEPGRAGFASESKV

| Compound | Intrinsic activity [1] | Selectivity [2] | Selectivity [3] | pKi [4] | Intrinsic activity (Cavia porcellus) | Ratio of dose [5] | Ratio of dose [6] | ED50 [7] | Intrinsic activity [8] |
| --- | --- | --- | --- | --- | --- | --- | --- | --- | --- |
| CS(=O)(=O)Nc1cc([C@@H](O)CNC(c2ccccc2)c2ccccc2)ccc1O | 44% | 5 | 5 | 5.24 | – | – | – | – | – |
| COc1ccc(C(NC[C@H](O)c2ccc(O)c(NS(C)(=O)=O)c2)c2ccc(OC)cc2)cc1 | 100% | – | – | – | 85% | – | – | – | – |
| CC(C)NCC(O)c1ccc(O)c(NS(C)(=O)=O)c1 (stereo unspecified) [SOTERENOL] | 109% | 0.6 | 2 | 5.39 | – | – | – | – | – |
| CCC(C)(C)NCC(O)c1ccc(O)c(NS(C)(=O)=O)c1 (stereo unspecified) | 125% | 0.03 | 0.3 | 5.43 | – | – | – | – | – |
| COc1ccc(C(Cc2ccccc2)NCC(O)c2ccc(O)c(NS(C)(=O)=O)c2)c(OC)c1 (stereo unspecified) | 102% | 3 | 37 | 7.15 | – | – | – | – | – |
| COc1ccc(C(C)(NC[C@H](O)c2ccc(O)c(NS(C)(=O)=O)c2)c2ccc(OC)cc2)cc1 | 79% | 8 | 3 | 7.70 | 79% | – | – | – | – |
| CS(=O)(=O)Nc1cc(C(O)CNCCc2ccccc2)ccc1O (stereo unspecified) | 91% | 0.07 | 2 | 5.96 | – | – | – | – | – |
| CS(=O)(=O)Nc1cc([C@@H](O)CNC(c2ccc(F)cc2)c2ccc(F)cc2)ccc1O | 70% | 2 | 3 | 5.55 | 48% | – | – | – | – |
| CS(=O)(=O)Nc1cc(C(O)CNC(CCCCC(=O)O)Cc2ccccc2)ccc1O (stereo unspecified) | 57% | 0.3 | 1 | 4.06 | – | – | – | – | – |
| CS(=O)(=O)Nc1cc([C@@H](O)CNC(c2ccc(OC(F)F)cc2)c2ccc(OC(F)F)cc2)ccc1O | 77% | 7 | 8 | 6.80 | 24% | >60 | >6 | 0.08 mg/kg | – |
| CS(=O)(=O)Nc1cc(C(O)CNCCc2ccc(OCC(=O)O)cc2)ccc1O (stereo unspecified) | 77% | 0.06 | 2 | 4.31 | – | – | – | – | – |
| COc1ccc(C(Cc2ccccc2)NCC(O)c2ccc(O)c(NS(C)(=O)=O)c2)cc1OC (stereo unspecified) | 105% | 8 | 69 | 7.48 | – | – | – | – | – |
| CS(=O)(=O)Nc1cc(C(O)CNC(Cc2ccccc2)Cc2ccccc2)ccc1O (stereo unspecified) | – | 0.3 | 6 | 5.82 | – | – | – | – | – |
| COC(=O)CCCCC(Cc1ccccc1)NCC(O)c1ccc(O)c(NS(C)(=O)=O)c1 (stereo unspecified) | 89% | 5 | 26 | 6.24 | – | – | – | – | – |
| COCc1ccc(C(NC[C@H](O)c2ccc(O)c(NS(C)(=O)=O)c2)c2ccc(COC)cc2)cc1 | 78% | 13 | 46 | 6.01 | – | – | – | – | – |
| CNC(=O)CCCCC(Cc1ccccc1)NCC(O)c1ccc(O)c(NS(C)(=O)=O)c1 (stereo unspecified) | 104% | 0.5 | 7 | 5.80 | – | – | – | – | – |
| CS(=O)(=O)Nc1cc(C(O)CNC23CC4CC(CC(C4)C2)C3)ccc1O (stereo unspecified) | 110% | 0.04 | 15 | 4.96 | – | – | – | – | – |
| COc1ccc([C@@H](Cc2ccccc2)NC[C@H](O)c2ccc(O)c(NS(C)(=O)=O)c2)cc1OC | 112% | 6 | 63 | 7.96 | – | 3 | <3 | 0.03 mg/kg | – |
| COc1ccc([C@H](Cc2ccccc2)NC[C@H](O)c2ccc(O)c(NS(C)(=O)=O)c2)cc1OC | 93% | 6 | 63 | 6.49 | – | – | – | – | – |
| CC(=O)Nc1ccc(C(NC[C@H](O)c2ccc(O)c(NS(C)(=O)=O)c2)c2ccc(NC(C)=O)cc2)cc1 | 96% | 3 | 17 | 6.52 | – | – | – | – | 88% |

| Compound | Intrinsic activity [1] | Selectivity [2] | Selectivity [3] | pKi [4] | Intrinsic activity (Cavia porcellus) | Ratio of dose [5] | Ratio of dose [6] | ED50 [7] | Intrinsic activity [8] |
| --- | --- | --- | --- | --- | --- | --- | --- | --- | --- |
| CCc1ccc(C(Cc2ccccc2)NCC(O)c2ccc(O)c(NS(C)(=O)=O)c2)cc1CC (stereo unspecified) | 91% | 0.5 | 6 | 6.28 | – | – | – | – | – |
| COc1ccc(C(Cc2ccccc2)NCC(O)c2ccc(O)c(NS(C)(=O)=O)c2)cc1 (stereo unspecified) | 99% | – | – | – | – | – | – | – | – |
| Cc1ccc(C(Cc2ccccc2)NCC(O)c2ccc(O)c(NS(C)(=O)=O)c2)cc1C (stereo unspecified) | 79% | 3 | 43 | 6.88 | – | – | – | – | – |
| CS(=O)(=O)Nc1cc(C(O)CNC(Cc2ccccc2)C2CCCCC2)ccc1O (stereo unspecified) | 80% | 0.7 | 7 | 5.37 | – | – | – | – | – |
| CS(=O)(=O)Nc1cc(C(O)CNC(CCCCCO)Cc2ccccc2)ccc1O (stereo unspecified) | 72% | 0.5 | 10 | 6.32 | – | – | – | – | – |
| COc1ccc(C(NC[C@H](O)c2ccc(O)c(NS(C)(=O)=O)c2)(C(N)=O)c2ccc(OC)cc2)cc1 | 106% | 10 | 3 | 6.66 | – | – | – | – | – |
| CS(=O)(=O)Nc1cc(C(O)CNC(Cc2ccccc2)c2ccc(Cl)c(Cl)c2)ccc1O (stereo unspecified) | 97% | 1 | 9 | 6.38 | – | – | – | – | – |
| CC(NC[C@H](O)c1ccc(O)c(NS(C)(=O)=O)c1)(c1ccc(OC(F)F)cc1)c1ccc(OC(F)F)cc1 | 94% | 2 | 2 | 7.09 | – | – | – | – | – |
| CS(=O)(=O)Nc1cc(C(O)CNCc2ccccc2)ccc1O (stereo unspecified) | – | 0.25 | 2 | 4.90 | – | – | – | – | – |
| C[C@H](Cc1ccc(OCC(=O)O)cc1)NC[C@H](O)c1cccc(Cl)c1 | 67% | – | – | – | – | – | – | – | – |
| CCCCCC(Cc1ccccc1)NCC(O)c1ccc(O)c(NS(C)(=O)=O)c1 (stereo unspecified) | 77% | 0.5 | 8 | 6.49 | – | – | – | – | – |
| COc1ccc(CCNCC(O)c2ccc(O)c(NS(C)(=O)=O)c2)cc1 (stereo unspecified) | 93% | 0.3 | 4 | 6.32 | – | – | – | – | – |
| CS(=O)(=O)Nc1cc(C(O)CNC(Cc2ccccc2)c2ccccc2)ccc1O (stereo unspecified) | – | 3 | 15 | – | – | – | – | – | – |
| CS(=O)(=O)Nc1cc(C(O)CN)ccc1O (stereo unspecified) | 93% | 0.1 | 0.6 | 4.77 | – | – | – | – | – |
| CN(C)C(=O)c1ccc(C(NC[C@H](O)c2ccc(O)c(NS(C)(=O)=O)c2)c2ccc(C(=O)N(C)C)cc2)cc1 | 43% | – | – | – | – | – | – | – | – |
| COc1ccc(CCNCC(O)c2ccc(O)c(NS(C)(=O)=O)c2)cc1OC (stereo unspecified) | 110% | 1 | 4 | 6.26 | – | – | – | – | – |
| COC(=O)COc1ccc(CCNCC(O)c2ccc(O)c(NS(C)(=O)=O)c2)cc1 (stereo unspecified) | 79% | 0.01 | 0.7 | 5.48 | – | – | – | – | – |
| COc1ccc(CNCC(O)c2ccc(O)c(NS(C)(=O)=O)c2)cc1 (stereo unspecified) | 95% | 2 | 22 | 5.81 | – | – | – | – | – |
| COc1cccc(C(Cc2ccccc2)NCC(O)c2ccc(O)c(NS(C)(=O)=O)c2)c1 (stereo unspecified) | 99% | 2 | 16 | 6.64 | – | – | – | – | – |
